Published values from different studies.
Protocols differ between the studies behind these lines.
SLC22A1: Solute carrier family 22 member 1 (SLC22A1, Homo sapiens, UniProt O15245)

COc1ccc(CN2C[C@H]3CC[C@@H]4[C@](C)(COC(C)=O)[C@H](OC(C)=O)CC[C@@]4(C)[C@@H]3C[C@@H]2C2=CCOC2=O)cc1 — cell death (MRC5; cell growth or viability, ATP luminescence; 25 µM, 72 h): 56.4%
C=C[C@H]1C[N@@]2CC[C@H]1C[C@@H]2[C@@H](O)c1ccnc2ccc(OC)cc12 — inhibition (SLC22A1; transporter uptake, inhibitor; MDCK-II; 100 µM, 5 min): 77%
CN(CCC(=O)O)C(=O)c1ccc2c(c1)CC[C@@H]1[C@@H]2CC[C@]2(C)C(c3cncc(F)c3)=CC[C@@H]12 — IC50 (UDP-glucuronosyltransferase 2B4 (UGT2B4, Homo sapiens, UniProt P06133); enzyme activity, inhibitor): > 30 µM
COc1ccc(CN2C[C@H]3CC[C@@H]4[C@](C)(CO)[C@H](O)CC[C@@]4(C)[C@@H]3C[C@@H]2C2=CCOC2=O)cc1 — cell death (MRC5; cell growth or viability, ATP luminescence; 25 µM, 72 h): -1.8%
COc1ccc(-c2cc(=O)c3c(OC)cc(OC)cc3o2)cc1 — CC50 (HS27; cell growth or viability, MTT; 24 h): > 200 µM
C[C@@]12COCO[C@@H]1CC[C@]1(C)[C@@H]2CC[C@@H]2CN(Cc3ccccc3)[C@@H](C3=CCOC3=O)C[C@H]21 — cell death (MRC5; cell growth or viability, ATP luminescence; 25 µM, 72 h): -1.2%
COc1cc(OC)c2c(=O)cc(-c3cccc(Br)c3)oc2c1 — CC50 (HS27; cell growth or viability, MTT; 24 h): 128 µM
C=CCn1c(=O)c2cnc(Nc3ccc(N4CCN(C)CC4)cc3)nc2n1-c1cccc(C(C)(C)O)n1 — concentration (human, plasma; oral, 200 mg, 8 h, single dose): 300 nM
CCCCOC(=O)N1CCN(C(=O)[C@H](CP(=O)(O)O)NC(=O)c2cc(N3CC[C@H](OC)C3)nc(-c3ccccc3)n2)CC1 — concentration (human, plasma; subcutaneous, 8 mg, 24 h, single dose): 0.4 ng/mL
COc1cc(OC)c2c(=O)cc(-c3ccc(N(C)C)cc3)oc2c1 — CC50 (HS27; cell growth or viability, MTT; 24 h): > 200 µM
O=C(O)CSc1nnc(Br)n1-c1ccc(C2CC2)c2ccccc12 — inhibition (SLC22A1; transporter uptake, inhibitor; MDCK-II; 30 µM, 5 min): 58%
CC(C)CN1C[C@H]2CC[C@@H]3[C@]4(C)COC(C)(C)O[C@@H]4CC[C@@]3(C)[C@@H]2C[C@@H]1C1=CCOC1=O — cell death (MRC5; cell growth or viability, ATP luminescence; 25 µM, 72 h): -4.1%
